From publication PMC2906681 (Biochemical pharmacology, 2010)

What was measured:
[1] = biological target: T1, GST-Shp2 PTP domain protein (Homo sapiens, UniProt Q06124); experiment: In vitro Shp2 PTP activity inhibition assay; assay type: biochemical
T1 sequence (Q06124 247-517 limits assumed): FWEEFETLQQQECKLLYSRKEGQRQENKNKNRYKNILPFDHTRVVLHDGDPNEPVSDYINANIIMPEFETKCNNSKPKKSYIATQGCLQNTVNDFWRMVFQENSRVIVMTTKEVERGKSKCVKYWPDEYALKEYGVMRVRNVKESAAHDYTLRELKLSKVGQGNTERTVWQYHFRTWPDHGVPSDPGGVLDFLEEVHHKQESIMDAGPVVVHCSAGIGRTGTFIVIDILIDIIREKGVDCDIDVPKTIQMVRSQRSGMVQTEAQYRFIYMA

[2] = tested on: TF-1/Shp2^E76K cells; experiment: Fluorescence uptake assay; assay type: in vitro ADME; settings: 5 h incubation, ex/em 485/535 nm
Procedure, shortened: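 TF-1/Shp2E76K cells (6 × 10^5 in 1 ml RPMI1640/10% FBS) were incubated 5 h at 37 °C/5% CO2 with test compound or DMSO. Fluorescence (485/535 nm) was read in the whole suspension, then in cell-free medium (supernatant plus washes) and in twice-washed pellets. Fraction totals were expressed relative to the 100 µM suspension, set as 100%. Two duplicate experiments (n = 4).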

[3] = tested on: cells; experiment: Confocal laser scanning microscopy of compound uptake; assay type: in vitro ADME; settings: 25 µM, 3 h
Procedure, shortened: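 TF-1/Shp2E76K cells grown in glass-bottom dishes were exposed to test compound at 25 µM for 3 h, then Hoechst 33342 (5 µg/ml) was added. Internal confocal sections were imaged with a 63X/1.40NA oil objective (2,520×), using 458 nm argon and 405 nm diode excitation with tunable emission filters. Compound fluorescence was viewed green.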

[4] = tested on: paxillin dephosphorylation; experiment: EGF-induced paxillin tyrosine dephosphorylation in MDA-MB-468 cells; assay type: cell-based; settings: 20 µM, 2 h; EGF 50 ng/ml 10 min
Procedure, shortened: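 Serum-starved MDA-MB-468 cells received test compound (20 µM, 2 h) and/or EGF (50 ng/ml, 10 min). Cells were lysed on ice in Tris buffer (pH 7.5) containing Na3VO4, NaF, pyrophosphate and protease inhibitors. Paxillin was immunoprecipitated, resolved by SDS-PAGE and immunoblotted with anti-phosphotyrosine and anti-paxillin antibodies.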

[5] = tested on: Erk1/2 activation; experiment: EGF-stimulated Erk1/2 activation in MDA-MB-468 cells; assay type: cell-based; settings: 0–20 µM tested, EGF 2 ng/ml 5 min
Procedure, shortened: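 Serum-starved MDA-MB-468 cells were pretreated with test compound (0–20 µM), then stimulated with EGF (2 ng/ml, 5 min). Cleared lysates were immunoblotted for dual-phosphorylated Erk1/2 and total Erk1/2.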

[6] = tested on: MDA-MB-468 cells; experiment: Transwell cell migration assay; assay type: cell-based; settings: EGF 10 ng/ml, 16 h
[7] = biological target: T2, Shp2^E76K (Homo sapiens, UniProt Q06124, E76K); experiment: Shp2^E76K PTP activity in immune complexes from TF-1/Shp2^E76K cells; assay type: cell-based; settings: GM-CSF-free medium
T2 sequence (Q06124 1-593 E76K): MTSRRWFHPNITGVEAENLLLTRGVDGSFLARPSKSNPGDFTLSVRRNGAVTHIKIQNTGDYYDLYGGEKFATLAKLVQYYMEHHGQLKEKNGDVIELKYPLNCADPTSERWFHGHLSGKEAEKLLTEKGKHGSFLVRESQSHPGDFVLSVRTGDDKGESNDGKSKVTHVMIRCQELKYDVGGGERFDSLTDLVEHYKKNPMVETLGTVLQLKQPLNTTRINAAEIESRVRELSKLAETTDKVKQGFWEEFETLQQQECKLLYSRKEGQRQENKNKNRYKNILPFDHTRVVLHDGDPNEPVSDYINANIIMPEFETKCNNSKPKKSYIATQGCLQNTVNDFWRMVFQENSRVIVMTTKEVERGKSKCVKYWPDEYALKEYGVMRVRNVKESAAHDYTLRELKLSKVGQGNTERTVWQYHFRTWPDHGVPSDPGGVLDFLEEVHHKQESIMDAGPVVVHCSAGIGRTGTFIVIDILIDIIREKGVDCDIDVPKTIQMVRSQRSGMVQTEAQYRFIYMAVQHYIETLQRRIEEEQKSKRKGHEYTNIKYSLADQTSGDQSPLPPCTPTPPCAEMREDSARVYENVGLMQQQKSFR
Procedure, shortened: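 TF-1/Shp2E76K cells were treated in GM-CSF-free RPMI1640/10% FBS with test compound at various concentrations. Flag-Shp2E76K was immunoprecipitated with anti-Flag M2/protein G (0.2 mg lysate, 2 h, 4 °C) and washed. Complexes were incubated with 50 µM DiFMUP for 20 min at room temperature, and fluorescence was measured. Part of each immunoprecipitate was blotted for Shp2. Two experiments.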

[8] = tested on: pErk1/2 and Bcl-XL; experiment: pErk1/2 and Bcl-XL immunoblotting in TF-1/Shp2^E76K cells; assay type: cell-based; settings: concentration-dependent
[9] = tested on: TF-1/Shp2^E76K cells; experiment: Cell growth assay; assay type: cell-based; settings: 96 h, read-out: concentration giving a 50% decrease in viable cells
Procedure, shortened: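 TF-1/Shp2E76K cells were plated at 1,000 cells/well in triplicate in RPMI1640/10% FBS without GM-CSF, with test compound. The compound volume was ≤0.1% of the total. Cells were incubated 4 days at 37 °C/5% CO2, then relative viable cell number was read with CellTiterGlo. Data came from two triplicate experiments.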

[10] = tested on: TF-1/Shp2^E76K cells; experiment: EB/AO staining apoptosis assay; assay type: cell-based; settings: 3 days, base level 4.2%
[11] = tested on: STAT1 tyrosine phosphorylation; experiment: IFN-γ-stimulated STAT1 tyrosine phosphorylation in HT-29 cells; assay type: cell-based; settings: 20 µM, 2 h pre-treatment, IFN-γ 20 U/ml
[12] = tested on: p21; experiment: p21 expression in HT-29 cells; assay type: cell-based; settings: 12.5 µM with IFN-γ, 24 h, versus IFN-γ alone
Procedure, shortened: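 HT-29 cells were treated 24 h with IFN-γ at indicated amounts, with or without test compound at 12.5 µM. Cell lysates were immunoblotted for p21, with β-actin as loading reference.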

[13] = tested on: HT-29 cells; experiment: Cell growth assay; assay type: cell-based; settings: for fraction of inhibition: 4 days
Procedure, shortened: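 HT-29 cells at 1,000 cells/well, in triplicate, in RPMI1640/10% FBS with IFN-γ (100 U/ml) and/or test compound or vehicle. Compound volume kept ≤0.1% of total. Incubated 4 days at 37 °C/5% CO2. Relative viable cell number was read by CellTiterGlo luminescence. Synergism of the two agents was calculated with the Bliss definition.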

## COC(=O)c1cccc(N/N=C2\C(=O)Nc3ccc(S(=O)(=O)NCc4ccc(F)cc4)cc32)c1 [SPI-112Me, (Z)-3-(2-(5-(N-(4-fluorobenzyl)sulfamoyl)-2-oxoindolin-3-ylidene)hydrazinyl)benzoic acid methyl ester]
[1]
  IC50: > 100 µM
[2]
  fluorescent signal associated with the cell pellets: substantial amount
[3]
  green fluorescence in confocal images of internal sections of cells: readily detectable
[4]
  effect on EGF-induced paxillin tyrosine dephosphorylation: prevented
[5]
  concentration at which inhibition of EGF-stimulated pErk1/2 signal was observed: 10 µM
[6]; 12.5 µM
  reduction of EGF-stimulated cell migration: 62%
[6]; 25 µM
  effect on EGF-stimulated cell migration: completed blocked
[7]
  Shp2^E76K PTP activity in treated cells: lower Shp2^E76K PTP activity
[8]
  amounts of pErk1/2 and Bcl-XL: reduced
[9]
  IC50: 10 µM
[10]; 12.5 µM
  apoptotic cells: 9.3%
[10]; 25 µM
  apoptotic cells: 18.8%
[11]
  effect on IFN-γ-stimulated STAT1 tyrosine phosphorylation: increased amount of tyrosine-phosphorylated STAT1
[12]
  p21 expression: higher levels of p21
[13]; 6.25 µM SPI-112Me alone
  fraction of inhibition: 0.32
[13]; 6.25 µM SPI-112Me plus IFN-γ 100 U/ml
  fraction of inhibition: 0.57
[13]; 12.5 µM SPI-112Me alone
  fraction of inhibition: 0.71
[13]; 12.5 µM SPI-112Me plus IFN-γ 100 U/ml
  fraction of inhibition: 0.84
[13]; IFN-γ 100 U/ml plus SPI-112Me
  combination effect with IFN-γ on inhibition of cell growth (Bliss): synergistic
